Assay [1] relates to RAW264.7. Put plainly: Cell viability of LPS-stimulated mouse RAW264.7 cells after 24 hrs by MTT assay. Also on record: concentration or dose not given beside the values. Format: functional. In short, it runs like this: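 Cells cultured as for the nitrite assay (DMEM/10% FBS, medium renewed at 24 h) and exposed to compounds at 0–20 µg/mL plus LPS 1 µg/mL for 24 h. MTT (5 mg/mL stock in PBS, 10 µL per 100 µL culture) added for 4 h at 37 °C, formazan dissolved in DMSO, read at 550 nm; untreated cells set as 100%. Mean ± SD, three experiments in triplicate.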
In general terms: Tetrazolium assays rely on reduction of a dye to a coloured formazan, in cell work by metabolically active cells.

Assay [2] has as its system RAW264.7. The experiment in a line: Antiinflammatory activity in mouse RAW264.7 cells assessed as inhibition of LPS-induced NO production by measuring nitrite level after 24 hrs. Format: functional. In short, it runs like this:
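RAW264.7 cells in DMEM with 10% heat-inactivated FBS, 37 °C, 5% CO2, 96-well; medium renewed after 24 h, then compounds (0, 1, 5, 10 or 20 µg/mL) added with LPS 1 µg/mL for 24 h. Supernatant mixed 1:1 with Griess reagent, 10 min room temperature, nitrite read at 540 nm. Mean ± SD of three experiments, each in triplicate.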

Regarding `CC(C)=CCOc1ccc(C2=C(CC(C)C)C(=O)OC2=O)cc1`, the Activity in the assay on RAW264.7 [1] was 67.9%; with RAW264.7 [2] it was 20.8 µM.
For `CC(C)=CCOc1ccc(C2=C(CC(C)C)C(=O)NC2=O)cc1` the same measures were 69.1% and 10.6 µM.
For `CC(C)=CCOc1ccc(C2=C(CC(C)C)C(=O)N(O)C2=O)cc1` the same measures were 86.8% and 18.3 µM.
For `CC(C)CC1=C(c2ccc(O)cc2)C(=O)N(O)C1=O` [ANTROCINNAMOMIN B] the same measures were 82.2% and 18 µM.
Turning to `CC(C)CC1=C(c2ccc(O)cc2)C(=O)OC1=O` [ANTROCINNAMOMIN C], the Activity came out at 76.3% with RAW264.7 [1] and 21.8 µM in the assay on RAW264.7 [2].
For `CC(C)=CCOc1ccc(C2=C(CC(C)C)C(O)OC2=O)cc1` (centres undefined) [ANTROCINNAMOMIN D] the same measures were 88.2% and 20 µM.
For `CC(=O)ON1C(=O)C(CC(C)C)=C(c2ccc(OCC=C(C)C)cc2)C1=O` [ANTROCINNAMOMINS A] the same measures were 91.1% and 12.5 µM.
